In article PMC5758876 (Nucleic Acids Research, 2017):
One block for each molecule: values may come before it.

What was measured:
Δrik1 = experiment: Drug sensitivity serial dilution; assay type: cell-based, fission yeast Schizosaccharomyces pombe; details: 0 and 6 mM HU, 10-fold serial dilution
Summary of the method: (§1)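 Deletion strains were cultured overnight to mid-log phase in YEA broth (3% glucose, 0.5% yeast extract, 75 mg/l adenine) and set to 1 × 10^7 cells/ml. Each culture went through five ten-fold serial dilution steps, and 3 μl spots were placed on HU-containing plates to assess growth.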

Δcid12 = experiment: Drug sensitivity serial dilution; assay type: cell-based, fission yeast Schizosaccharomyces pombe; details: 0 and 6 mM HU, 10-fold serial dilution
Summary of the method: as §1

Δchp1 = experiment: Drug sensitivity serial dilution; assay type: cell-based, fission yeast Schizosaccharomyces pombe; details: 0 and 6 mM HU, 10-fold serial dilution
Summary of the method: (§2)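 Strains were grown overnight in YEA broth (3% glucose, 0.5% yeast extract, 75 mg/l adenine) to mid-log phase and adjusted to 1 × 10^7 cells/ml. Five ten-fold serial dilutions were made, and 3 μl of each was spotted onto plates with 0 or 6 mM HU.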

Δswi6 = experiment: Drug sensitivity serial dilution; assay type: cell-based, fission yeast Schizosaccharomyces pombe; details: 0 and 6 mM HU, 10-fold serial dilution; compared with Δrik1, Δcid12, Δchp1
Summary of the method: as §1

Δclr3 = experiment: Drug sensitivity serial dilution; assay type: cell-based, fission yeast Schizosaccharomyces pombe; details: 0 and 6 mM HU, 10-fold serial dilution; compared with Δrik1, Δcid12, Δchp1
Summary of the method: as §1

Y41FΔchp1 = experiment: Drug sensitivity serial dilution; assay type: cell-based, fission yeast Schizosaccharomyces pombe; details: 0 and 6 mM HU, 10-fold serial dilution
Summary of the method: as §2

Y41FΔago1 = experiment: Drug sensitivity serial dilution; assay type: cell-based, fission yeast Schizosaccharomyces pombe; details: 0 and 6 mM HU, 10-fold serial dilution
Summary of the method: as §2

GFP-tagged Chp1 = experiment: Peptide pull-down from Chp1GFP whole cell extracts; assay type: binding, fission yeast Schizosaccharomyces pombe; details: western blot, n=3
[1] = target: biotinylated histone H3 N-terminal peptide harbouring a phosphorylated Y41; experiment: pull-down

Molecule: NC(=O)NO [HU, hydroxyurea]
HU sensitivity (in words) (Δrik1): HU hypersensitivity
HU sensitivity (in words) (Δcid12): HU hypersensitivity
HU sensitivity (in words) (Δchp1): HU hypersensitivity
HU sensitivity (in words) (Δswi6): milder or no hypersensitivity
HU sensitivity (in words) (Δclr3): milder or no hypersensitivity
HU sensitivity of double mutant relative to Δchp1 (in words) (Y41FΔchp1): strongly suppressed HU hypersensitivity
HU sensitivity of double mutant relative to Δago1 (in words) (Y41FΔago1): strongly suppressed HU hypersensitivity

Molecule: AAPATGGVKKPH RY(p)RPGTVALR EIRRYQKSTE [Y41p]
Chp1-GFP association, phosphorylated versus unmodified (Y41F) peptide (in words) (GFP-tagged Chp1): This observation was confirmed

fold change against the unmodified (Y41F) peptide [1]: 2.62 fold
B1: Chp1, endogenous (natural protein)
chain: MVSVKPLPDIDSNEGETDADVYEVEDILADRVNKNGINEYYIKWAGYDWYDNTWEPEQNLFGAEKVLKKWKKRKKLIAKGLLEPFDAEDNEAKKMKREKEILRQQRQKRKSELTQLSQKVKEKFKKMRKKPARRIVTIANDEEEEDDQTMDEDAFERKSMQGELKERNLTDKTSTLSTSFGETSPDVNPFYLSEWPTVTDSILLSKSLSSDAIPLKNGEIKSTMLMPSDSDNSVPGIQNSNNLENTGAFVENANSPQSNTPLSTFRHSSPLSLSPVITSDNDVANSLFFSNSTPLPSSLKIKKEAPKLETHTILVSDNSGSLTKQDILSYFAFIKGNIEVFFLKSPKKDKVCNMAYIQFDSIEQAKLAYDKGHPSWHVTLVKGKISTDMEECKVSKSILKTTPSKKANARSVSFTQTTTDTLSESEKFASNVDLDENFDFNVNVTNEDAKQLKKSVIGSSWTTVNNDWNSVSKSDQTFENDGASKVVPAGNITLNSDNSLHHSISESEDLSSASTLSDYFRFVLRVGKSLYYAGELSFDISKLKAETEHQQLLRSLVSCKQVDVLRFVTSQYLEVFGTCLTKVLSGSLCIRSDVDMTHFKNILNRGNGAGIVLGSNYTLLLFTEDNNALMNLYDCQGQSNSPFWMVIFEPLESILVEWSAKNLRPKKPYHKSQSYLSYLLQLGHIDLHKIGAFQATQILIVSKQPSPEAEELEDTFREAAIPTFRGLEIPESLFLSQNVFVFLNVSLEDDFDQLQFLTLAKRKSCKFFLFGLSLPLKSPNDSHVGTDFKKNNEPLDKLTYSQYLRPMFPKGGVVSVTLSALIKTPRLLELISPFLEIKKDSWILILPPSIVDMVKSYFVTNNPDKSLLEIQNLLNTLQRYLTNPALKNVTLYQDWDIVIDDSADVSLASTLQLYQKKNYDKYRRFVLIHELKNELTPVNGLDIVDYDEFKETFMRAIGLK
